High-throughput results as filed in PubChem BioAssay.
UPR XBP1 act: activators of adaptive arm of unfolded protein response (XBP1); CHO-XBP1 luciferase reporter, IRE1-XBP1 UPR activation, luminescence; percent of tunicamycin response, DMSO as zero; activation, % at 20 µM; AID 463104; 330,000 compounds, 0.33% hits;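 active = versus positive control, 20 µM dose yields 30% or more activation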
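Assay system: IRE1-XBP1 luciferase reporter CHO line. Input: 1000 cells/well. Buffer or medium: F12 with 10% serum. Doses: 20 µM, 1% DMSO. Times: overnight seeding at 37 °C, 6 h compound treatment at 37 °C. Technique: Steady-Glo luciferase glow luminescence, 10 min after reagent addition.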
CHOP UPR activ: apoptotic UPR (CHOP) activation; CHO-CHOP luciferase reporter, luminescence; percent of tunicamycin response over DMSO baseline; activation, % at 10 µM; 330,000 compounds, 0.34% hits; AID 449763;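 active = at 10 µM dose, activation of 40% or more, normalized to positive control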
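Assay system: CHO-CHOP cells, stable luciferase reporter of PERK-eIF2a-CHOP signalling / Buffer or medium: F12 plus 10% serum / Compound dosing: one dose, 10 µM in 0.5% DMSO / Times: 6 h compound treatment, 37 °C / Technique: luciferase luminescence / Read-out: % reporter activation, DMSO baseline versus tunicamycin full activation / Benchmarks: tunicamycin and DMSO controls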
PvdQ acylase: blocks Pseudomonas aeruginosa PvdQ acylase activity. purified PvdQ acylase, fluorescence plate reader. inhibition, % at 10 µM. 340,000 compounds, 0.063% hits; in the data active = inhibition above about 30%, passing the limit was not always enough
CHOP inhibitor: inhibitors of CHOP induction in ER stress response | 220,000 compounds, 3.8% hits | CHO-K1 CHOP-promoter luciferase, tunicamycin-induced, 15-18 h | inhibition, % at 10 µM;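 active = compounds that reduced the stress-induced luciferase reporter signal by more than about 70% of percent inhibition, limit read from the data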
CHOP confirm: confirmation of CHOP induction inhibitors; shares compounds with CHOP inhibitor; CHO-CHOP promoter luciferase reporter, tunicamycin-induced, luminescence; inhibition, % at 10 µM; 2,100 compounds, 45% hits; AID 504437;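 active = mean of three repeat readings of reporter signal inhibition above a set limit, cut at about 70% in these data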
Large screens that a line does not name were inactive (follow-up assays come after a bar, where shown). Shown is part of a subset that was picked to be rich in hits.

O=C(CN1C(=O)CS/C1=C\c1nc(-c2ccc(Cl)cc2)cs1)Nc1cccnc1Cl	none
CCc1ccc(OCC(=O)NC(=S)Nc2ccc(C(=O)O)cc2)cc1	none
COc1ccc(CN(C(=O)CN2C(=O)C(C)Oc3ccccc32)C2CCCC2)c(OC)c1 (centres undefined)	CHOP inhibitor 71
Fc1ccc(Nc2nc(-c3ccncc3)nc3ccccc23)cc1	CHOP inhibitor 89.7
O=S1(=O)C=C(Sc2nc3cc(Cl)ccc3o2)c2ccccc21	none (no result: CHOP inhibitor) | CHOP confirm 138.3
Cc1cccc(N2CCN(C(=O)CS(=O)(=O)Cc3nc(-c4ccccc4F)oc3C)CC2C)c1 (centres undefined)	CHOP inhibitor 98 | CHOP confirm 80
O=C(Nc1ccc2c(c1)OCO2)c1cnc(Cl)c(Cl)c1	none (no result: CHOP inhibitor)
COc1ccc(C(=O)OCC(=O)c2c[nH]c3ccccc23)c(OC)c1	none (no result: CHOP inhibitor)
CC(C)(C)c1ccc(C(O)CCCN2CCC(C(O)(c3ccccc3)c3ccccc3)CC2)cc1 (centres undefined)	none | CHOP confirm 134
CCCCCc1c(C)nc(Nc2ccccc2)[nH]c1=O	CHOP inhibitor 104 | CHOP confirm 86
CC[n+]1c(/C=C/N(C)c2ccccc2)oc2ccc(Cl)cc21	none
CN(c1ccc(O)cc1)c1nc(-c2ccccc2)cs1	CHOP inhibitor 90 (no result: UPR XBP1 act, CHOP UPR activ)
Cc1cccc(CS(=O)(=O)c2cn(CC(=O)N3CCOCC3)c3ccccc23)c1	none (no result: CHOP inhibitor)
Cc1ccc2nc(-c3ccc(NC(=O)CSc4ccccc4)cc3)[nH]c2c1	CHOP inhibitor 103.1 | CHOP confirm inactive
O=C(Nc1ccc(S(=O)(=O)N2CCN(c3ccccc3)CC2)cc1)c1cccs1	none
C=CCn1cnc2c(c1=O)c1nc3ccccc3nc1n2/N=C/c1cc(OC)c(OC)c(OC)c1	none
O=C(Nc1ccc(Oc2cccc(C(F)(F)F)c2)nc1)c1ccco1	none
O=C(N=C1SC2CS(=O)(=O)CC2N1Cc1ccccc1Cl)C1CCCO1 (centres undefined)	none (no result: CHOP inhibitor)
Cc1cc(OCc2nc(-c3cccnc3)no2)c(C)cc1Br	CHOP inhibitor 86.2
Cc1nn(CC2CC2)c(=O)n1-c1ccc(Cl)cc1	none
COc1cc(-c2cc(C(=O)NCc3ccco3)c3ccccc3n2)cc(OC)c1OC	none (no result: CHOP inhibitor)
CCCC(=O)NC(NC(=S)Nc1ccc(N=Nc2ccccc2)cc1)C(Cl)(Cl)Cl (centres undefined)	CHOP inhibitor 100 | CHOP confirm 83
CCN1C=C(C(=O)OC)C(c2cccc(OC)c2OC)C(C(=O)OC)=C1	none
O=C(CNC(=O)c1nc[nH]c1C(=O)N1CCN(c2ccccc2)CC1)OCc1ccccc1	none (no result: CHOP inhibitor)
COc1ccccc1N1CCN(C(=O)c2ccc3c(=O)n(Cc4ccco4)c(=S)[nH]c3c2)CC1	none
COC(=O)c1sc(NC(=O)/C=C/c2ccccc2Cl)nc1C	none
COc1cnc(-c2cccc(C(F)(F)F)c2)[nH]c1=O	none
c1ccc(CN2CCC(Nc3nc(-c4ccccc4)nc4ccccc34)CC2)cc1	CHOP inhibitor 102 | CHOP confirm inactive
Cc1cc(C)nc(/N=c2/ssnc2Cl)c1	CHOP inhibitor 96 | CHOP confirm inactive
O=C(CCl)Nc1cccc(Oc2ccccc2)c1	CHOP inhibitor 107 | CHOP confirm inactive
Clc1ccc2[nH]c(-c3ccccc3)cc2c1	CHOP inhibitor 103.7 | CHOP confirm 70.5
CC1=NOC(=O)/C1=C\c1ccc2c(c1)OCO2	CHOP inhibitor 101 | CHOP confirm inactive
CCCCOC(=O)c1ccc(NC(=O)Nc2ccc(OC)c(OC)c2)cc1	CHOP inhibitor 82.9
Cc1ccc(C(=O)CSc2nnc(CNc3ccc(C)cc3C)o2)cc1	CHOP inhibitor 72
O=C(NCC(c1ccccc1Cl)N1CCCC1)c1ccc(N2CCCC2=O)cc1 (centres undefined)	none (no result: CHOP inhibitor)
CC(=O)NC(=S)Nc1ccc2oc(=O)ccc2c1	none
CC(=O)Nc1cccc(OCc2ccc(S(=O)(=O)Cc3ccccc3)cc2)c1	none
CC1=CC(=O)c2c(O)ccc(O)c2C1=O	CHOP inhibitor 105.8 (no result: UPR XBP1 act, CHOP UPR activ, PvdQ acylase)
COc1ccc2oc(=O)c(C(=O)Nc3ccccc3O)cc2c1	CHOP inhibitor 101 | CHOP confirm inactive
O=C(COc1ccc(Cl)cc1Cl)N1CCNC1=O	none (no result: CHOP inhibitor)
O=C1CC2(CCCC2)Oc2ccc(F)cc21	none (no result: CHOP inhibitor)
Cc1ccc(C(=O)N/C(=C\c2ccc(Br)cc2)c2nc(=S)[nH][nH]2)cc1	CHOP inhibitor 107.8 | CHOP confirm 121.6
Cc1cc(O)ccc1N/C=C(\C#N)c1nc2ccccc2o1	CHOP inhibitor 73
O=C(O)c1cn(-c2ccccc2)nc1-c1ccncc1	none
CC(C)Cn1c(SC(C)C(=O)NCC2CCCO2)nc2ccc(Cl)cc2c1=O (centres undefined)	none (no result: CHOP inhibitor)
O=C1c2cccc3cccc(c23)C(=O)N1Cc1cccnc1	none
Cc1cc(C)c(C(=O)COC(=O)CCNS(=O)(=O)c2c(Cl)cccc2Cl)cc1C	none
CSc1ccccc1NC(=O)CN(C)Cc1ccc(Br)cc1	CHOP inhibitor 80.3
COc1ccc(N=C2C(=O)Nc3ccccc32)cc1	none
CC(C)NC(=O)NC(=O)COC(=O)c1ccc(S(=O)(=O)Nc2ccccc2)cc1	none
Cn1c(C(=O)Nc2ccccc2)cc2sccc21	none
CCOC(=O)Cn1c(=NC(=O)c2nc3ccccc3s2)sc2cc(S(N)(=O)=O)ccc21	CHOP inhibitor 103 | CHOP confirm inactive
Cc1cc(C)[n+]2[nH]c(N)c(N=Nc3ccccc3)c2n1	none (no result: UPR XBP1 act, CHOP UPR activ)
COc1cc2c(cc1OC)C(C1C(=O)CCCC1=O)N(C(=O)CCl)CC2 (centres undefined)	none
COc1ccc(C(=O)/C=C/C(=O)N(CC(=O)NC2CCCCC2)Cc2ccc(F)cc2)c(O)c1	CHOP inhibitor 108 (no result: UPR XBP1 act, CHOP UPR activ) | CHOP confirm 140
O=C(/C=C/c1ccc2c(c1)S(=O)(=O)N(Cc1ccccc1)[C@H]2CC(=O)N1CCOCC1)N1CCOCC1	none (no result: CHOP inhibitor)
CCC12CSc3nc(Cl)ccc3N1C(=O)C(=O)N2C (centres undefined)	none (no result: UPR XBP1 act, CHOP UPR activ, PvdQ acylase)
CCOc1ccc(-c2nc(CSCC(=O)NCc3ccco3)c(C)o2)cc1	CHOP inhibitor 105.7 | CHOP confirm 118.1
Cn1cccc1/C=C1\SC(=Nc2ccccc2)NC1=O	none
CCOC(=O)c1ccc(NC(=O)Nc2ccc(OC)c(OC)c2)cc1	none
O=C1c2cccc3c([N+](=O)[O-])ccc(c23)C(=O)N1Cc1cccnc1	CHOP inhibitor 109.5 (no result: UPR XBP1 act, CHOP UPR activ) | CHOP confirm inactive
C=C(C)COc1ccc(-c2n[nH]c(C)c2-c2ccc(Br)cc2)c(O)c1	none (no result: CHOP inhibitor) | CHOP confirm 106
